25 compounds from ChEMBL document CHEMBL3045061, “Biological activity of peanut (Arachis hypogaea) phytoalexins and selected natural and synthetic Stilbenoids” (J Agric Food Chem, 2011) can be followed below.

Data set [1] is described as follows: Octanol-water partition coefficient, log P of the compound by HPLC analysis. It counts as physicochemical. The gist of the method: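 Log P was estimated by isocratic reversed-phase HPLC on a Gemini C18 column (5 μm, 4.6 × 150 mm). The mobile phase was MeOH/H2O/2% HCOOH in H2O (55:43:2, w/w) at 1.0 mL/min and 37 °C, with samples dissolved in the mobile phase. Capacity factor K = (t1 − t0)/t0, with t0 taken from D2O. […] At least 5 injections were made.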

Data set [2] deals with Phomopsis obscurans. The data set can be described thus: Antifungal activity against Phomopsis obscurans assessed as growth inhibition at 30 uM after 144 hr by NCCLS M27-A broth microdilution method. The note with it: Paraphomopsis obscurans. It counts as functional, organism-based. Summed up: (§1)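 Broth microdilution adapted from the NCCLS M27-A yeast method for conidia-forming filamentous plant pathogens. Growth inhibition was read at 48 h and 72 h for Botrytis cinerea, and at 120 h and 144 h for Phomopsis viticola and P. obscurans. The highest concentration tested was 30 μM. Captan served as the internal standard. Means were compared by ANOVA with Fisher's protected LSD.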
(Broth dilution looks for growth in wells or tubes with falling amounts of substance.)

Data set [3] concerns Diaporthe ampelina. The data set can be described thus: Antifungal activity against Diaporthe ampelina assessed as growth inhibition after 120 hr by NCCLS M27-A broth microdilution method. It counts as functional, organism-based. Summed up:
as §1

For data set [4], the system named is Botrytis cinerea. The data set can be described thus: Antifungal activity against Botryotinia fuckeliana assessed as growth inhibition after 72 hr by NCCLS M27-A broth microdilution method. It counts as functional, organism-based. Summed up: as §1
Data set [5] relates to Botrytis cinerea. The data set can be described thus: Antifungal activity against Botryotinia fuckeliana assessed as growth inhibition after 48 hr by NCCLS M27-A broth microdilution method. It counts as functional, organism-based. The gist of the method: as §1
The subject of data set [6] is Phomopsis obscurans. The data set can be described thus: Antifungal activity against Phomopsis obscurans assessed as growth inhibition after 144 hr by NCCLS M27-A broth microdilution method. It is filed as functional, organism-based. Conditions: Paraphomopsis obscurans. Summed up: as §1
Data set [7] relates to Phomopsis obscurans. In words: Antifungal activity against Phomopsis obscurans assessed as growth inhibition after 120 hr by NCCLS M27-A broth microdilution method. It is filed as functional, organism-based. Conditions: Paraphomopsis obscurans. Summed up:
as §1

The subject of data set [8] is Diaporthe ampelina. In words: Antifungal activity against Diaporthe ampelina assessed as growth inhibition after 144 hr by NCCLS M27-A broth microdilution method. It counts as functional, organism-based. The gist of the method:
as §1

Data set [9] has as its system Diaporthe ampelina. In words: Antifungal activity against Diaporthe ampelina assessed as growth inhibition at 30 uM after 144 hr by NCCLS M27-A broth microdilution method. It is filed as functional, organism-based. The gist of the method: as §1

One may read the logP as a log measure of how a compound divides between an organic and an aqueous phase.

Each structure is given as a SMILES string. The source made the active and inactive calls. No cut-off for these calls is given here.

As for `COc1ccc(/C=C/c2cc(OC)cc(OC)c2)cc1` [TRISMETHOXYRESVERATROL], the logP in data set [1] (read-out: logP) was 4.07. Besides, in the data set with Phomopsis obscurans [2], the outcome was Active.
For `CC(C)=CCC/C(C)=C/Cc1c(O)cc(/C=C/c2ccc(O)cc2O)cc1O` [CHLOROPHORIN], the result with Diaporthe ampelina [3], in the data set with Botrytis cinerea [4], in the data set on Phomopsis obscurans [2] and in the data set on Botrytis cinerea [5] was Active. In [1], the logP came to 3.29.
In the case of `CC(C)/C=C/c1c(O)cc(/C=C/c2ccc(O)cc2)cc1O` [ARACHIDIN-3], the outcome in the data set with Botrytis cinerea [4], with Phomopsis obscurans [6], in the data set with Phomopsis obscurans [7] and with Botrytis cinerea [5] was inactive. The logP in data set [1] (read-out: logP) worked out at 2.83.
For the compound `COc1cc(O)cc(/C=C/c2ccccc2)c1` [PINOSYLVIN METHYL ETHER], the result in the data set on Diaporthe ampelina [3] and in the data set with Phomopsis obscurans [2] was Active. Moreover, the log partition coefficient (logP) in [1] (read-out: logP) stood at 3.21.
With `CC(C)/C=C/c1c(O)cc(/C=C/C2=CC(=O)OC2CC(=O)O)cc1O` (centres undefined), the result with Botrytis cinerea [4], in the data set on Phomopsis obscurans [6], with Phomopsis obscurans [7] and in the data set with Botrytis cinerea [5] was inactive. Moreover, the logP in [1] (read-out: logP) worked out at 2.59.
Regarding `CC(C)=CCc1c(O)cc(/C=C/c2ccc(O)cc2)cc1O` [ARACHIDIN-2], the outcome in the data set with Botrytis cinerea [4], in the data set with Phomopsis obscurans [6], in the data set on Phomopsis obscurans [7] and in the data set with Botrytis cinerea [5] was inactive. Besides, in data set [1] (read-out: logP), the logP was 2.56.
For the compound `COc1cc(/C=C/c2ccccc2)cc(OC)c1` [3,5-O-DIMETHYLPINOSYLVIN], the logP in [1] (read-out: logP) was determined as 4.15. Moreover, the result in the data set with Phomopsis obscurans [2] was inactive.
In data set [1], `COc1cccc(CCc2ccc(O)cc2)c1` had a logP of 3.07. Moreover, in the data set on Phomopsis obscurans [2], the result was Active.
On to `COc1ccc(/C=C/c2cc(O)cc(O[C@@H]3O[C@H](CO)[C@@H](O)[C@H](O)[C@H]3O)c2)cc1O` [RHAPONTIN], for which the outcome in the data set with Botrytis cinerea [4] and in the data set with Phomopsis obscurans [2] was Active. The compound further came in with a logP in data set [1] of 0.74.
Regarding `Oc1ccc(/C=C/c2cc(O)cc(O)c2)cc1` [RESVERATROL], the outcome in the data set on Diaporthe ampelina [3], with Botrytis cinerea [4] and with Phomopsis obscurans [2] was inactive. The logP in data set [1] (read-out: logP) came out at 1.35. For the same compound, the result in the data set with Botrytis cinerea [5] was Active.
Take `CC1(C)C=Cc2c(O)cc(/C=C/c3ccc(O)cc3)cc2O1` [ARAHYPIN-5]: the outcome in the data set on Botrytis cinerea [4] and in the data set with Botrytis cinerea [5] was inactive. In addition, the logP in data set [1] stood at 3.34. The result in the data set with Diaporthe ampelina [8] was Active.
On to `CC(C)/C=C/c1c(O)cc(/C=C/c2ccccc2)cc1O` [ARAHYPIN-1], for which the result in the data set on Botrytis cinerea [4] and with Botrytis cinerea [5] was inactive. The result in the data set with Phomopsis obscurans [6], with Phomopsis obscurans [7] and in the data set on Diaporthe ampelina [8] was Active. This compound also registered a logP in data set [1] of 3.71.
With `Oc1ccc(/C=C/c2cccc(O)c2)cc1` [(E)-3,4'-STILBENDIOL], the logP in data set [1] (read-out: logP) was 2.08. In addition, the result in the data set with Phomopsis obscurans [2] was Active.
For the compound `CC(C)(O)C(O)Cc1c(O)cc(/C=C/c2ccccc2)cc1O` (centres undefined) [ARAHYPIN-4], the outcome in the data set on Botrytis cinerea [4] and in the data set on Botrytis cinerea [5] was inactive. Moreover, the logP in data set [1] was 2.59.
As for `CC(C)(O)C(O)Cc1c(O)cc(/C=C/c2ccc(O)cc2)cc1O` (centres undefined) [ARAHYPIN-3], the outcome in the data set with Botrytis cinerea [4] and in the data set on Botrytis cinerea [5] was inactive. In addition, in data set [1], the logP is listed as 1.59.
`CC(C)(O)C(O)Cc1cc(/C=C/c2cc(O)cc(O)c2)ccc1O` (centres undefined) [ARAHYPIN-2]: the outcome in the data set on Botrytis cinerea [4], in the data set on Phomopsis obscurans [6] and in the data set on Botrytis cinerea [5] was inactive. The logP in data set [1] was found to be 1.36. The outcome with Phomopsis obscurans [7] was Active.
`Oc1cccc(/C=C/c2ccccc2)c1` [(E)-3-STILBENOL] came in with a logP in [1] of 3.22. Further, in the data set with Phomopsis obscurans [2], the result was Active.
In the case of `CC(C)=CCc1c(O)cc(/C=C/c2ccccc2)cc1O` [CHIRICANINE A], the outcome with Botrytis cinerea [4], in the data set with Phomopsis obscurans [7] and in the data set with Botrytis cinerea [5] was inactive. The outcome in the data set with Phomopsis obscurans [6] and in the data set on Diaporthe ampelina [8] was Active. In [1], this compound gave a logP of 3.46.
As for `Oc1ccc(/C=C/c2ccccc2)cc1O`, the result in the data set on Diaporthe ampelina [3], in the data set on Botrytis cinerea [4] and with Phomopsis obscurans [2] was inactive. In addition, the outcome in the data set with Botrytis cinerea [5] was Active.
As to `COc1cccc(/C=C/c2ccc(O)cc2)c1` [(E)-5-METHOXY-4'-STILBENOL], the result with Diaporthe ampelina [3] and in the data set with Phomopsis obscurans [2] was Active. Besides, the logP in data set [1] amounted to 3.14.
Regarding `Oc1cc(O)cc(/C=C/c2ccccc2)c1` [PINOSYLVIN], the result in the data set on Diaporthe ampelina [3], in the data set on Botrytis cinerea [4] and with Phomopsis obscurans [2] was inactive. In data set [1] (read-out: logP), the logP was found to be 2.25. In the data set with Botrytis cinerea [5], the outcome was Active.
For the compound `CC(C)/C=C/c1c(O)cc(/C=C/c2ccc(O)c(O)c2)cc1O` [ARACHIDIN-1], the result in the data set with Botrytis cinerea [4], in the data set with Phomopsis obscurans [6], in the data set on Phomopsis obscurans [7] and with Botrytis cinerea [5] was inactive. This compound showed a logP in data set [1] of 2.44.
As to `O=C1C2CC=CCC2C(=O)N1SC(Cl)(Cl)Cl` (centres undefined), the outcome with Diaporthe ampelina [8] was Active.
As for `Oc1cccc(CCc2ccccc2)c1` [3-PHENETHYLPHENOL], the outcome in the data set with Diaporthe ampelina [3], with Diaporthe ampelina [9] and in the data set with Phomopsis obscurans [2] was Active. Also, the logP in data set [1] is 3.19.
Regarding `COc1cc(/C=C/c2ccc(O)cc2)cc(OC)c1` [PTEROSTILBENE], the outcome in the data set on Botrytis cinerea [4], with Phomopsis obscurans [2] and in the data set with Botrytis cinerea [5] was Active. Moreover, in [1] (read-out: logP), the logP was determined as 3.15.
